From ChEMBL document CHEMBL3112415, “Novel hybrid selenosulfonamides as potent antileishmanial agents” (Eur J Med Chem, 2014)

Assays:
[1] = test system: Leishmania infantum; test: Leishmanicidal activity against axenic amastigote stage of Leishmania infantum after 24 hrs by propidium iodide staining-based flow cytometric analysis; assay type: functional, organism-based
Summary of the method: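 Axenic amastigotes maintained at pH 5.4, 37 °C in medium with citric acid, sodium bicarbonate, MES, hemin and gentamicin; miltefosine and edelfosine as standards; at least three independent experiments; IC50 values.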

[2] = Selectivity index, ratio of IC50 for human THP1 cells to IC50 for axenic amastigote stage of Leishmania infantum; assay type: toxicity, cell-based, THP-1; details: read-out: Ratio IC50
Summary of the method: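 SI computed as THP-1 IC50 (24 h PI-exclusion flow cytometry) divided by IC50 against L. infantum amastigotes.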

[3] = test system: THP-1; test: Cytotoxicity against human THP1 cells after 24 hrs by propidium iodide staining-based flow cytometric analysis; assay type: cell-based; details: THP-1, 24 h
Summary of the method: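 THP-1 cells grown in RPMI-1640 with 10% heat-inactivated FCS, 1 mM HEPES, 2 mM glutamine, 1 mM pyruvate, pH 7.2, 37 °C, 5% CO2; treated in log phase at 4 × 10⁵ cells/mL for 24 h at 37 °C, 5% CO2. Viability by flow cytometry with propidium iodide exclusion; IC50 reported.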

[4] = test system: Leishmania infantum; test: Leishmanicidal activity against amastigote stage of Leishmania infantum expressing GFP infected in human THP1 cells after 48 hrs by flow cytometric analysis; assay type: functional, organism-based; details: THP-1, 48 h
Summary of the method: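 THP-1 cells seeded at 120.000 cells/mL, differentiated to macrophages for 24 h with 10 ng/mL PMA in RPMI-1640, then infected with 1.2 × 10⁶ eGFP-expressing amastigotes per well; free parasites removed after 4 h. After 48 h drug treatment, cells washed with PBS, detached with TrypLE, and infection rate read by flow cytometry.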

| Compound | IC50 [1] | selectivity ratio [2] | IC50 [3] | IC50 [4] |
| --- | --- | --- | --- | --- |
| O=S(=O)(Nc1ccc([Se][Se]c2ccc(NS(=O)(=O)c3ccccc3F)cc2)cc1)c1ccccc1F | 1.66 µM | 10.7 | 17.8 µM | – |
| O=[N+]([O-])c1ccc(S(=O)(=O)Nc2ccc([Se][Se]c3ccc(NS(=O)(=O)c4ccc([N+](=O)[O-])cc4)cc3)cc2)cc1 | 3.74 µM | 4.6 | 17.1 µM | – |
| Cc1ccc(S(=O)(=O)Nc2ccc([Se][Se]c3ccc(NS(=O)(=O)c4ccc(C)cc4)cc3)cc2)cc1 | 1.4 µM | > 18 | > 25 µM | 4.1 µM |
| O=S(=O)(Nc1ccc([Se][Se]c2ccc(NS(=O)(=O)c3cccs3)cc2)cc1)c1cccs1 | 1.54 µM | 5.6 | 8.6 µM | – |
| O=S(=O)(Nc1ccc([Se][Se]c2ccc(NS(=O)(=O)c3ccccc3Cl)cc2)cc1)c1ccccc1Cl | 1.17 µM | 15 | 17.4 µM | – |
| O=S(=O)(Nc1ccc([Se][Se]c2ccc(NS(=O)(=O)c3cccc4cccnc34)cc2)cc1)c1cccc2cccnc12 | 0.83 µM | > 30 | > 25 µM | 6.2 µM |
| O=S(=O)(Nc1ccc([Se][Se]c2ccc(NS(=O)(=O)c3ccc(F)cc3)cc2)cc1)c1ccc(F)cc1 | 1.47 µM | > 17 | > 25 µM | 2.8 µM |
| N#Cc1ccc(S(=O)(=O)Nc2ccc([Se][Se]c3ccc(NS(=O)(=O)c4ccc(C#N)cc4)cc3)cc2)cc1 | 1.76 µM | 2 | 3.6 µM | – |
| O=S(=O)(Nc1ccc([Se][Se]c2ccc(NS(=O)(=O)c3ccc(-c4ccccc4)cc3)cc2)cc1)c1ccc(-c2ccccc2)cc1 | 13.8 µM | > 2 | > 25 µM | – |
| O=S(=O)(Nc1ccc([Se][Se]c2ccc(NS(=O)(=O)c3ccc(C(F)(F)F)cc3)cc2)cc1)c1ccc(C(F)(F)F)cc1 | 2.01 µM | 9.5 | 19.1 µM | – |
| COc1ccc(S(=O)(=O)Nc2ccc([Se][Se]c3ccc(NS(=O)(=O)c4ccc(OC)cc4)cc3)cc2)cc1 | 1.3 µM | 14 | 18.1 µM | – |
| O=S(=O)(Nc1ccc([Se][Se]c2ccc(NS(=O)(=O)c3ccc(Cl)cc3)cc2)cc1)c1ccc(Cl)cc1 | 3.63 µM | > 7 | > 25 µM | – |
| O=S(=O)(Nc1ccc([Se][Se]c2ccc(NS(=O)(=O)c3ccc4ccccc4c3)cc2)cc1)c1ccc2ccccc2c1 | 5.65 µM | > 4.4 | > 25 µM | – |
| O=S(=O)(Nc1ccc([Se][Se]c2ccc(NS(=O)(=O)c3ccccc3)cc2)cc1)c1ccccc1 | 1.64 µM | 7.3 | 11.9 µM | – |
| Cn1ccnc1S(=O)(=O)Nc1ccc([Se][Se]c2ccc(NS(=O)(=O)c3nccn3C)cc2)cc1 | 1.05 µM | 4 | 4.4 µM | – |
| O=S(=O)(Nc1ccc([Se][Se]c2ccc(NS(=O)(=O)c3ccc(Br)cc3)cc2)cc1)c1ccc(Br)cc1 | 2.8 µM | 2 | 5.2 µM | – |
| CCCCCCCCCCCCCCCCCCOCC(COP(=O)([O-])OCC[N+](C)(C)C)OC (stereo not given) [EDELFOSINE] | – | 6 | 4.9 µM | 3.1 µM |
| CCCCCCCCCCCCCCCCOP(=O)([O-])OCC[N+](C)(C)C [MILTEFOSINE] | – | 7 | – | – |
